In data set [1] the target is T1, Toll-like receptor 7 (Homo sapiens) (UniProt Q9NYK1).
T1 sequence (whole entry): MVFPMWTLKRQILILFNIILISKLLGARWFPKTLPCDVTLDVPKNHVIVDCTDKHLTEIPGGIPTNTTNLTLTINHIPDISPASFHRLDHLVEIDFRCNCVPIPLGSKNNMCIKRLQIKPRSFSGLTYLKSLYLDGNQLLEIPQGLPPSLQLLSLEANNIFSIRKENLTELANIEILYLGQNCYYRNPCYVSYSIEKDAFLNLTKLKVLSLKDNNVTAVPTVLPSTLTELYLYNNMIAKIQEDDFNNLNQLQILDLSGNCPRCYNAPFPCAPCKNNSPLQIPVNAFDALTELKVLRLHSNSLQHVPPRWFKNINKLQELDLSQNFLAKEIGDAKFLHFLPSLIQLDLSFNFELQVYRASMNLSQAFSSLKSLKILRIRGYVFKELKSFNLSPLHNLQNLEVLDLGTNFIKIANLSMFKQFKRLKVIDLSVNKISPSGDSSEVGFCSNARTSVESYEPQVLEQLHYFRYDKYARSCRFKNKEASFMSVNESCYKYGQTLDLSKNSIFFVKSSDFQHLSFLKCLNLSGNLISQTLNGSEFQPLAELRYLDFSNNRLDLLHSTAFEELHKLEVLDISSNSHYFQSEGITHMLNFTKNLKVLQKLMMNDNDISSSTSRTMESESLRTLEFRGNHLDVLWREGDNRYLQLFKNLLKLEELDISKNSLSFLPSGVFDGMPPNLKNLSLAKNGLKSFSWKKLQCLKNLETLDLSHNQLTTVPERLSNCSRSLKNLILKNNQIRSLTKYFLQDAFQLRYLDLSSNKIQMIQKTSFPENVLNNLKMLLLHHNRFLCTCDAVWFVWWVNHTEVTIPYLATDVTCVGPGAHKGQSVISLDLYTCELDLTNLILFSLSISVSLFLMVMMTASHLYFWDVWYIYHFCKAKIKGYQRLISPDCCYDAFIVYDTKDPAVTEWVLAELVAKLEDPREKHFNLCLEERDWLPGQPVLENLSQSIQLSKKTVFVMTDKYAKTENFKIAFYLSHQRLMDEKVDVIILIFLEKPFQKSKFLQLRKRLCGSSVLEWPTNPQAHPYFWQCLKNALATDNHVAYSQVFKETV
Description: Inhibition of human TLR7 expressed in HEK293 cells assessed as reduction in R848-induced NFkappaB production at 50 uM incubated for 16 hrs by quanti-blue SEAP assay relative to control. Format: cell-based. In outline:
(§1)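 HEK 293-Blue cells stably expressing hTLR7 or hTLR8 with an inducible SEAP reporter were incubated 16 h with compound under 1 µg/mL R848 stimulation. SEAP was read at 620 nm. Data were normalized to the R848 control, and IC50 was taken from concentration-response curves. […] Mean ± s.d., n = 3 independent experiments.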

In data set [2] the target is T2, Toll-like receptor 8 (Homo sapiens) (UniProt Q9NR97).
T2 sequence (whole entry): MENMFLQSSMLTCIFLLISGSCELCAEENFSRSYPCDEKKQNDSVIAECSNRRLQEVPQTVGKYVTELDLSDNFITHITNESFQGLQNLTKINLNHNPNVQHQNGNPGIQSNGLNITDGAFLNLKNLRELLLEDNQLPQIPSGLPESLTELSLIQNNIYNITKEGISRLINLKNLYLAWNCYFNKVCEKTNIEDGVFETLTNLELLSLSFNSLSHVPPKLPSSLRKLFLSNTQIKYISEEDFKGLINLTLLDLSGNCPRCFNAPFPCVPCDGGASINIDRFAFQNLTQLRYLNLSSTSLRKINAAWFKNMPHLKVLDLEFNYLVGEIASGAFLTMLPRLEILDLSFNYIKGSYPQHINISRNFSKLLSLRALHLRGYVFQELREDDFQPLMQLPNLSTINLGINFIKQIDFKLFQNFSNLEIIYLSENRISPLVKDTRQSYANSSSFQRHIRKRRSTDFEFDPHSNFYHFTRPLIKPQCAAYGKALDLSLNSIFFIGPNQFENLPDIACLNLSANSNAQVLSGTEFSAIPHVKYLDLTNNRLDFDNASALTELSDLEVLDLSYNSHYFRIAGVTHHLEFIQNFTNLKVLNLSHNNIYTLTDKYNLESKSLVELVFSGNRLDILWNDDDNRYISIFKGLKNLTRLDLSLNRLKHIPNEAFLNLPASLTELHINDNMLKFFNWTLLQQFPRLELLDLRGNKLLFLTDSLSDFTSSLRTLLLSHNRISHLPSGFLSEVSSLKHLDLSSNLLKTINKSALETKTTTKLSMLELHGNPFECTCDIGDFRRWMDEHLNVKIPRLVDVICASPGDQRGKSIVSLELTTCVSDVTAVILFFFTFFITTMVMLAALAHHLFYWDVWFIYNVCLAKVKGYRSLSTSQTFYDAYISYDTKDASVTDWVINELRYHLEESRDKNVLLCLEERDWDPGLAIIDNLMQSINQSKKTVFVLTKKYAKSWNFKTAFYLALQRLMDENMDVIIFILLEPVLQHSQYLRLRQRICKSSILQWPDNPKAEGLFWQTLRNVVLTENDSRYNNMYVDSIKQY
Description: Inhibition of human TLR8 expressed in HEK293 cells assessed as reduction in R848-induced NFkappaB production at 50 uM incubated for 16 hrs by quanti-blue SEAP assay relative to control. Format: cell-based. The essentials: as §1

A further data set addresses T3, Toll-like receptor 7 (Homo sapiens, UniProt Q9NYK1).
T3 sequence (Q9NYK1 whole entry): T1 sequence (whole entry)
Description: (§2) Inhibition of human TLR7 expressed in HEK293 cells assessed as reduction in R848-induced NFkappaB production incubated for 16 hrs by quanti-blue SEAP assay. Format: cell-based. The essentials:
as §1

Data set [3] concerns the target T2, Toll-like receptor 8 (Homo sapiens). Description: Inhibition of human TLR8 expressed in HEK293 cells assessed as reduction in R848-induced NFkappaB production at 1.5 to 5 uM incubated for 16 hrs by quanti-blue SEAP assay. Format: cell-based. In outline: (§3)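 Selectivity panel in stably transfected HEK 293-Blue cells, each overexpressing one human TLR with an inducible SEAP reporter. Agonists: Pam3CSK4 (TLR1/2), Pam2CSK4 (TLR2/6), poly(I:C) (TLR3), LPS (TLR4), R848 (TLR7/8), ODN 2006 (TLR9). Cells were exposed to compound for 16 h. Activity = (raw − untreated)/(ligand + solvent − untreated), with ligand + solvent set as 100%.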

Data set [4] addresses Toll-like receptor 8 (Homo sapiens) (UniProt Q9NR97). Description: Inhibition of human TLR8 expressed in HEK293 cells assessed as reduction in resiquimod-induced NFkappaB production at 1.5 to 5 uM incubated for 16 hrs by quanti-blue SEAP assay.
The target in data set [5] is Toll-like receptor 7 (Homo sapiens) (UniProt Q9NYK1). Description: Inhibition of human TLR7 expressed in HEK293 cells assessed as reduction in R848-induced NFkappaB production incubated for 16 hrs by quanti-blue SEAP assay. Conditions: concentration not given here.
A further data set deals with T4, Toll-like receptor 8 (Homo sapiens, UniProt Q9NR97).
T4 sequence (Q9NR97 whole entry): T2 sequence (whole entry)
The experiment in a line: (§4) Inhibition of human TLR8 expressed in HEK293 cells assessed as reduction in R848-induced NFkappaB production incubated for 16 hrs by quanti-blue SEAP assay. Format: cell-based. In outline: as §1

The target of data set [6] is T1, Toll-like receptor 7 (Homo sapiens). Description: Inhibition of human TLR7 expressed in HEK293 cells assessed as reduction in resiquimod-induced NFkappaB production at 1.5 to 5 uM incubated for 16 hrs by quanti-blue SEAP assay. It is filed as cell-based. In outline:
as §3

For data set [7] the target is unchanged. Described as §2. It is filed as cell-based. The essentials: as §1
Data set [8] has as its system HEK293. Description: Cytotoxicity against human HEK293 cells transfected with human TLR8 assessed as reduction in cell viability up to 5 uM incubated for 16 hrs by WST-1 assay. It is filed as cell-based. The conditions noted are these: hek293, 16 h. Background: Formazan colour is commonly taken as a measure of viable cells.
The next data set addresses TLR2/TLR6 (Homo sapiens) (UniProt O60603+Q9Y2C9). Description: Inhibition of human TLR2/6 expressed in HEK293 cells assessed as reduction in Pam2CSK4-induced NFkappaB production at 1.5 to 5 uM incubated for 16 hrs by quanti-blue SEAP assay. Format: cell-based. The essentials:
as §3

The target in data set [9] is T2, Toll-like receptor 8 (Homo sapiens). Description: Inhibition of human TLR8 expressed in HEK293 cells assessed as reduction in R848-induced NFkappaB production at 1.5 to 5 uM incubated for 16 hrs by quanti-blue SEAP assay.
Data set [10] concerns the target Toll-like receptor 3 (Homo sapiens) (UniProt O15455). Description: Inhibition of human TLR3 expressed in HEK293 cells assessed as reduction in poly(I:C)-induced NFkappaB production at 1.5 to 5 uM incubated for 16 hrs by quanti-blue SEAP assay. Format: cell-based. The essentials: as §3
For data set [11], the system named is HEK293. Description: Inhibition of human TLR1/2 expressed in HEK293 cells assessed as reduction in Pam3CSK4-induced NFkappaB production at 1.5 to 5 uM incubated for 16 hrs by quanti-blue SEAP assay. It is filed as cell-based. In outline:
as §3

Data set [12] deals with Toll-like receptor 4 (Homo sapiens) (UniProt O00206). The experiment in a line: Inhibition of human TLR4 expressed in HEK293 cells assessed as reduction in LPS-induced NFkappaB production at 1.5 to 5 uM incubated for 16 hrs by quanti-blue SEAP assay. Format: cell-based. The essentials:
as §3

For data set [13], the target named is T2, Toll-like receptor 8 (Homo sapiens). The description is as §4. It is filed as cell-based. The essentials: as §1

pIC50: −log10 of the molar value. Activity calls are given as the source filed them. The rule behind the calls is not given here.

The inhibition is the percentage by which the read-out fell short of the control. In general, pIC50 refers to the negative decadic logarithm of the IC50, by convention in mol/L.

Toll-like receptor 4 (Homo sapiens), sequence (O00206 whole entry): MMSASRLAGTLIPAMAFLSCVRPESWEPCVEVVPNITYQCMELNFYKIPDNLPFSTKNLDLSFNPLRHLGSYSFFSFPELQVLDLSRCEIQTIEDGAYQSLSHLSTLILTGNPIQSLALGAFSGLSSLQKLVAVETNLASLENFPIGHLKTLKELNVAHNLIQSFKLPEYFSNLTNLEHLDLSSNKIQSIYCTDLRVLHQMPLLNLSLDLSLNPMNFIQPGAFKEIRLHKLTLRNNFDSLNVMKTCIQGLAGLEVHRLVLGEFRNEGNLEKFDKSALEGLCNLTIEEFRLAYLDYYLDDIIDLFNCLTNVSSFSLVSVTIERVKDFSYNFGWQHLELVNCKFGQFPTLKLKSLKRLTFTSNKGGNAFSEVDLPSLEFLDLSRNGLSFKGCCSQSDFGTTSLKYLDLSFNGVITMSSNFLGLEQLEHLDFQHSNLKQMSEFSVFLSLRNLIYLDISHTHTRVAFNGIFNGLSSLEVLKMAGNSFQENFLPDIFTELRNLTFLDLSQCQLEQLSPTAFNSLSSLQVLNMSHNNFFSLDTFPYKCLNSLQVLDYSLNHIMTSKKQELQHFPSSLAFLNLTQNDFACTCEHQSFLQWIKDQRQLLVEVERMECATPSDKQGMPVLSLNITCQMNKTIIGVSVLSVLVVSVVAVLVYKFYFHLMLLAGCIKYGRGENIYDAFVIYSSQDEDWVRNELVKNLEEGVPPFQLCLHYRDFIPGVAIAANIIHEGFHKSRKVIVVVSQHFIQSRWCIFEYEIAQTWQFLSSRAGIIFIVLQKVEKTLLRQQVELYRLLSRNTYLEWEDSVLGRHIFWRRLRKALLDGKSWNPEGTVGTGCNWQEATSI
Toll-like receptor 3 (Homo sapiens), sequence (O15455 whole entry): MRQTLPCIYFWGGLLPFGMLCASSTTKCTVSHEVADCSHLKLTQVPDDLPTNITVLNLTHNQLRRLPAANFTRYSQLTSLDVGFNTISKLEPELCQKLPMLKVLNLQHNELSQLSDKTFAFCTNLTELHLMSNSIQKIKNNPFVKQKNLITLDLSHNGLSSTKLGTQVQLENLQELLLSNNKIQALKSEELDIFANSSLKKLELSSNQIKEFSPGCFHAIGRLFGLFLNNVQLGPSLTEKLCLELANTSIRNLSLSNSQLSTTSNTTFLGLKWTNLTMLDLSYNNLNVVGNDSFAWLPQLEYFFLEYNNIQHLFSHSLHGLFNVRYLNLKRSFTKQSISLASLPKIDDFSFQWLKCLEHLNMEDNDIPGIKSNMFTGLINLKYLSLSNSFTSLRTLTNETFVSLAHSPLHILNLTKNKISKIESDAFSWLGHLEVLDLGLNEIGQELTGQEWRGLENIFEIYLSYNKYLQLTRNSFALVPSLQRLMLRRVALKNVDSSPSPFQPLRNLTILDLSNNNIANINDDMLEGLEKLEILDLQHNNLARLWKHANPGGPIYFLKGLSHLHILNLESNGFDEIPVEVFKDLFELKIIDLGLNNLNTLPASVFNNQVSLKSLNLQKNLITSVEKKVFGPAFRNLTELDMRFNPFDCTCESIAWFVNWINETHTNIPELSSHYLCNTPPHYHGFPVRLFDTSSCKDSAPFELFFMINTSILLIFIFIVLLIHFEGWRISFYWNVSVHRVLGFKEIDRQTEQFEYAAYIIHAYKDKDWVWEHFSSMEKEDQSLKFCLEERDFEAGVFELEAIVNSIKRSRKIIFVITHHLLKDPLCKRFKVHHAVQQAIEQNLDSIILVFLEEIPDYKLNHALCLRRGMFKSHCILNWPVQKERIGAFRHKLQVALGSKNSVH

For the compound `O=C(Nc1ccc(Oc2cc(C(F)(F)F)cc(C(F)(F)F)c2)cc1)c1c(O)cccc1F`, the inhibition in data set [1] and in data set [2] was 20 to 30% throughout.

Consider `O=C(Nc1ccc(Oc2cc(C(F)(F)F)cc(C(F)(F)F)c2)cc1)c1ccc2nc[nH]c2c1`, for which, on Toll-like receptor 7, the pIC50 is under 4.30. In data set [2], the inhibition was in the range of 20 to 30%.

On to `O=C(Nc1ccc(Oc2cc(C(F)(F)F)cc(C(F)(F)F)c2)cc1)c1ncccc1F`, for which the pIC50 on Toll-like receptor 7 was under 4.30. Also, the inhibition in [3] is 0%.

With `O=C(Nc1c(F)cccc1Cl)c1ccc(Oc2cc(C(F)(F)F)cc(C(F)(F)F)c2)cc1`, the pIC50 in data set [4] is 5.15. Besides, in [5], the inhibition was found to be 0%.

`Nc1cccc(F)c1C(=O)Nc1ccc(Oc2cc(C(F)(F)F)cc(C(F)(F)F)c2)cc1`: the inhibition in data set [1] and in data set [2] was 20 to 30% in each case.

With `O=C(Nc1ccc(Oc2cc(C(F)(F)F)cc(C(F)(F)F)c2)cc1)c1cc(Cl)ccc1F`, the inhibition in [1] was in the range of 20 to 30%. Also, the pIC50 at Toll-like receptor 8 is 5.95.

As for `O=C(Nc1ccc(Oc2cc(C(F)(F)F)cc(C(F)(F)F)c2)cc1)c1c(F)cccc1C(F)(F)F`, the inhibition in [1] and in [2] was 20 to 30% each time.

As to `O=S(=O)(Nc1ccc(Oc2cc(C(F)(F)F)cc(C(F)(F)F)c2)cc1)c1ccccc1F`, the inhibition in [6] and in data set [3] was 0% in each case.

On to `O=C(Nc1ccc(Oc2cc(C(F)(F)F)cc(C(F)(F)F)c2)cc1)c1cc(I)ccc1F`, for which the inhibition is 0% in [6] and 20 to 30% in data set [2].

Regarding `Fc1cccc(I)c1-c1nc2cc(Oc3cc(C(F)(F)F)cc(C(F)(F)F)c3)ccc2[nH]1`, the inhibition in data set [6] and in data set [3] was 0% each time.

As for `CN(C(=O)c1c(F)cccc1Cl)c1ccc(Oc2cc(C(F)(F)F)cc(C(F)(F)F)c2)cc1`, the pIC50 in data set [4] is 5.54. The inhibition in data set [5] is 0%.

Take `O=S(=O)(Nc1ccc(Oc2cc(C(F)(F)F)cc(C(F)(F)F)c2)cc1)c1c(F)cccc1Cl`: the inhibition in data set [6] and in data set [3] was 0% each time.

As for `O=C(Nc1ccc(Oc2cc(C(F)(F)F)cc(C(F)(F)F)c2)cc1)c1ccc2[nH]ccc2c1`, the pIC50 at Toll-like receptor 7 is under 4.30. In [2], the inhibition fell in the range of 20 to 30%.

Regarding `N#Cc1c(Cl)cccc1Oc1ccc(-c2nnco2)cc1`, the inhibition entry (in [6]; on TLR2/TLR6 (Homo sapiens); in [10]; in the data set with HEK293 [11]; in [12]) was “inactive” throughout. Further, the inhibition entry in data set [7] and in [13] was “Dose-dependent effect” throughout. The Activity result in the data set with HEK293 [8] is reported as “Non-Toxic”. Besides, the inhibition result in [9] and in data set [3] was “Active” throughout. At Toll-like receptor 8, the pIC50 was 5.85.

In the case of `O=C(Nc1cc(C(F)(F)F)cc(C(F)(F)F)c1)c1c(F)cccc1Cl`, the pIC50 in data set [4] is 5.85. In addition, the inhibition in [5] was determined as 0%.

Values taken from ChEMBL document CHEMBL4354819, “Discovery of Novel Small Molecule Dual Inhibitors Targeting Toll-Like Receptors 7 and 8” (J Med Chem, 2019).
